3 compounds from ChEMBL document CHEMBL4038302, “Fibroblast Activation Protein α Activated Tripeptide Bufadienolide Antitumor Prodrug with Reduced Cardiotoxicity” (J Med Chem, 2017) can be followed below.

For data set [1], the target named is T1, Prolyl endopeptidase FAP (Homo sapiens, UniProt Q12884).
T1 sequence (Q12884 whole entry): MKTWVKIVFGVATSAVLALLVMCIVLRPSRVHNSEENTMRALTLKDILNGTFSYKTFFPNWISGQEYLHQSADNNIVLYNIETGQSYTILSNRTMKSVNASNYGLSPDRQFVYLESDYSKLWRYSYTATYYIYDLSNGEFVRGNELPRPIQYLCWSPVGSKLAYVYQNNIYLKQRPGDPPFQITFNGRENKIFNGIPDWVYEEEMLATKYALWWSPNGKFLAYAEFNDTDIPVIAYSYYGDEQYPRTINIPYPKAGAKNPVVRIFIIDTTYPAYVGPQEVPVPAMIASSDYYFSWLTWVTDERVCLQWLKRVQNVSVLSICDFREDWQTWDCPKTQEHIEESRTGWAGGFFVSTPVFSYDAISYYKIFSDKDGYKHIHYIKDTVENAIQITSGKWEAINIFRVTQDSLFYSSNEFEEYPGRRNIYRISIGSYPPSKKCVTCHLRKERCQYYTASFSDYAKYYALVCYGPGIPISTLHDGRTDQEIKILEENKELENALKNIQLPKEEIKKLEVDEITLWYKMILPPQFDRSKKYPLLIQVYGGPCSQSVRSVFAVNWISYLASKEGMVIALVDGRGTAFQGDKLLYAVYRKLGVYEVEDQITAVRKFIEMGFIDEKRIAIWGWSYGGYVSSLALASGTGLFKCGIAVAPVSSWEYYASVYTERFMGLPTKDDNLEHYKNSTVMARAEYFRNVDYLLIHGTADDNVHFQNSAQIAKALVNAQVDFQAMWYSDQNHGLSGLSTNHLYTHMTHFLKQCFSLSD
The data set is described as follows: Prodrug activation assessed as recombinant human FAP-alpha mediated (S)-((3S,5R,8R,9S,10S,11S,13R,14S,17R)-11,14-dihydroxy-10,13-dimethyl-12-oxo-17-(2-oxo-2H-pyran-5-yl)hexadecahydro-1H-cyclopenta[a]phenanthren-3-yl) 2-amino-3-methylbutanoate formation […] after 90 mins by UPLC-MS/MS analysis. To be noted: 1.5 h. A digest of the protocol: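 Prodrug at 0.625–40 μmol/L incubated with rhFAPα at 0.45 μg/mL and internal standard in 0.2 mL PBS, pH 7.4, at 37 °C for 90 min. Quenched with MeCN and spun at 18 000g for 15 min; product measured by UPLC-MS/MS. S50 and Vmax fitted with an allosteric sigmoidal model; CLint = Vmax/S50. Three independent experiments.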

The nature of data set [2]: Cytotoxicity in BMSC (unknown origin) assessed as cell viability at 1000 nmol/L after 72 hrs by MTT assay. It counts as cell-based. To be noted: unidentified, 1 µM.
The next data set relates to MDA-MB-435. The data set is described as follows: Antiproliferative activity against wild type human MDA-MB-435 cells expressing FAP-alpha incubated for 48 hrs by MTT assay. To be noted: MDA-MB-435, 48 h. It counts as functional, cell-based. A digest of the protocol:
(§1)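 Cells grown in DMEM with 10% FBS and 1% penicillin-streptomycin at 37 °C, 5% CO2; 10% heat-inactivated FBS used during cytotoxicity testing to exclude serum FAP activity. Viability read by MTT; IC50 as mean ± SEM of at least three independent experiments. Transfected lines were made from MDA-MB-231 with human FAPα plasmid or empty pCMV6-Entry vector and checked by Western blot at 48 h.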
On the technique in general: Formazan colour is commonly taken as a measure of viable cells.

The next data set relates to MCF7. The data set is described as follows: Antiproliferative activity against FAP-alpha deficient human MCF7 cells incubated for 48 hrs by MTT assay. It counts as functional, cell-based. To be noted: MCF7, 48 h. A digest of the protocol: as §1
In data set [3] the test system is MDA-MB-231. The data set is described as follows: Antiproliferative activity against FAP-alpha deficient human MDA-MB-231 cells incubated for 48 hrs by MTT assay. Type of data set: functional, cell-based. To be noted: MDA-MB-231, 48 h. The method, boiled down:
as §1

In data set [4] the test system is MDA-MB-231. The data set is described as follows: Antiproliferative activity against human MDA-MB-231 cells assessed as decrease in cell viability at 62.5 to 500 nmol/L after 72 hrs by MTT assay. Type of data set: functional, cell-based.
The test system of data set [5] is MDA-MB-231. The data set is described as follows: Antitumor activity against human MDA-MB-231 cells xenografted in BALB/C nude mouse at 4 umol/kg, iv administered starting on day 5 measured after day 22 by Ki67 staining-based assay relative to control. Type of data set: functional. A digest of the protocol: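 Female BALB/C nude mice, MDA-MB-231 cells (1 × 10^7) injected subcutaneously in Matrigel–PBS 1:1. Daily iv dosing in 5% HS15 vehicle from day 5. Tumours fixed and paraffin-embedded, 5 μm sections, anti-Ki67 IHC, read blind by a pathologist. Proliferative index by image analysis, n = 6. Compared with 5% HS15 control by one-way ANOVA and Tukey's test.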
In general terms: A xenograft is tissue or cells of one species grown in another, often human tumour cells in immunodeficient mice.

Data set [6] concerns MDA-MB-231. The data set is described as follows: Antitumor activity against human MDA-MB-231 cells xenografted in BALB/C nude mouse assessed as tumor regression at 4 umol/kg, iv administered starting on day 5 measured after day 22 by Ki67 staining-based assay. Type of data set: functional, organism-based.
Data set [7] relates to Mus musculus. The data set is described as follows: Cardiotoxicity in BALB/C nude mouse xenografted with human MDA-MB-231 cells assessed as increase in interventricular septal systole dimension at 4 umol/kg, iv administered starting on day 5 measured after day 22 by echocardiography. To be noted: in vivo. Type of data set: toxicity, organism-based. The method, boiled down: (§2)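 MDA-MB-231 xenograft mice dosed iv daily in 5% HS15 from day 5, 22 days of treatment. Transthoracic echocardiography with a 21 MHz transducer under 1.5% isoflurane, supine position. M-mode images from parasternal short-axis view at papillary muscle level, used to derive LVIDd, LVIDs, IVSd and IVSs. n = 6, mean ± SEM, one-way ANOVA with Tukey's test.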

In data set [8] the test system is Mus musculus. The data set is described as follows: Cardiotoxicity in BALB/C nude mouse xenografted with human MDA-MB-231 cells assessed as increase in interventricular septal diastole dimension at 4 umol/kg, iv administered starting on day 5 measured after day 22 by echocardiography. It counts as toxicity, organism-based. To be noted: in vivo. The method, boiled down:
as §2

In data set [9] the test system is Mus musculus. The data set is described as follows: Cardiotoxicity in BALB/C nude mouse xenografted with human MDA-MB-231 cells assessed as decrease in left ventricular internal systole dimension at 4 umol/kg, iv administered starting on day 5 measured after day 22 by echocardiography. Type of data set: toxicity, organism-based. To be noted: in vivo. A digest of the protocol:
as §2

The subject of data set [10] is Mus musculus. The data set is described as follows: Cardiotoxicity in BALB/C nude mouse xenografted with human MDA-MB-231 cells assessed as decrease in left ventricular internal diastole dimension at 4 umol/kg, iv administered starting on day 5 measured after day 22 by echocardiography. It counts as toxicity, organism-based. To be noted: in vivo. The method, boiled down:
as §2

Data set [11] deals with Mus musculus. The data set is described as follows: Cardiotoxicity in BALB/C nude mouse xenografted with human MDA-MB-231 cells assessed as cytoplasmic vacuolization at 4 umol/kg, iv administered starting on day 5 measured after day 22 by hematoxylin-eosin staining-based assay. To be noted: in vivo. Type of data set: toxicity, organism-based. The method, boiled down: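 Xenograft mice (MDA-MB-231, female BALB/C nude) dosed iv daily in 5% HS15 from day 5. Heart fixed 24 h, paraffin-embedded, cut into 5 μm sections and stained with H&E. Vacuolization scored by a pathologist blind to treatment.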

Data set [12] has as its system Mus musculus. The data set is described as follows: Cardiotoxicity in BALB/C nude mouse xenografted with human MDA-MB-231 cells assessed as increase in LDH level at 4 umol/kg, iv administered starting on day 5 measured after day 22. To be noted: in vivo. Type of data set: toxicity, organism-based. The method, boiled down:
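Xenograft-bearing mice dosed iv daily in 5% HS15. Blood taken by cardiac puncture before sacrifice and spun at 3000 rpm for 20 min at 4 °C to give serum. D-LDH activity measured by colorimetric kit. n = 6, one-way ANOVA with Tukey's test against HS15 control.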

The nature of data set [13]: Acute toxicity in iv dosed Kunming mouse measured less than 4 hrs post dose. It counts as organism-based. To be noted: in vivo. A digest of the protocol:
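Kunming mice (22.0−28.0 g), half male and half female, 10 groups of n = 10. Single iv dose on day 1 across five levels per compound (prodrug 29.98–50.00 μmol/kg; arenobufagin 4.50–8.00 μmol/kg). Watched continuously for 8 h for abnormal behaviour and deaths, then intermittently for 2 weeks, and sacrificed day 14. LD50 by Bliss method.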

In data set [14] the test system is Mus musculus. The data set is described as follows: Acute toxicity in Kunming mouse assessed as mortality at 4 umol/kg, iv after 8 hrs post dose. To be noted: in vivo. Type of data set: organism-based.
In data set [15] the target is T1, Prolyl endopeptidase FAP. The data set is described as follows: Prodrug activation assessed as recombinant human FAP-alpha mediated (3S,5R,8R,9S,10S,11S,13R,14S,17R)-11,14-dihydroxy-10,13-dimethyl-12-oxo-17-(2-oxo-2H-pyran-5-yl)hexadecahydro-1H-cyclopenta[a]phenanthren-3-yl 4-aminobenzoate formation at 40 umol/L after 6 hrs by UPLC-MS/MS analysis. To be noted: 40 µM. The method, boiled down: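 Prodrug at 40 μmol/L incubated with rhFAPα at 0.45 μg/mL in 0.2 mL buffer at 37 °C for 6 h, with bufalin at 2 μmol/L as internal standard. Stopped with acetonitrile and spun at 18 000g for 15 min. Released active form measured by UPLC-MS/MS via peak-area ratio against a standard curve of 0.625–40 μmol/L.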

Active and inactive are the calls of the source. No cut-off for these calls is given here.

Turning to `CC(C)[C@H](NC(=O)[C@@H]1CCCN1C(=O)CNC(=O)OCc1ccccc1)C(=O)O[C@H]1CC[C@@]2(C)[C@H](CC[C@@H]3[C@@H]2[C@H](O)C(=O)[C@]2(C)[C@@H](c4ccc(=O)oc4)CC[C@]32O)C1`, the CL on Prolyl endopeptidase FAP [1] was determined as 1.27 mL/min/mg.
In general, IC50 refers to the point on the concentration scale where inhibition reaches its midpoint. Read a high IC50 as weaker potency. A word on the LD50: it is the dose expected to kill half of the subjects tested. Lower therefore signals greater toxicity. As to `C[C@]12CC[C@H](O)C[C@H]1CC[C@@H]1[C@@H]2[C@H](O)C(=O)[C@]2(C)[C@@H](c3ccc(=O)oc3)CC[C@]12O`, the Activity entry is listed as “Non-Toxic” in data set [2]; 45 - 50% in the data set on MDA-MB-231 [5]; “Toxic” in the data set with Mus musculus [7]; “Toxic” in the data set with Mus musculus [8]; “Toxic” in the data set with Mus musculus [9]; “Toxic” with Mus musculus [10]. Besides, the Activity entry with Mus musculus [11] is on record as “Toxic”; with Mus musculus [12] it was “Toxic”; in the data set with Mus musculus [14], “Non-Toxic”. For the same compound, the concentration for half-maximal inhibition (IC50) with MDA-MB-435 came to 22.4 nM; in the data set on MCF7, 8.88 nM; with MDA-MB-231 [3] it was 15.7 nM. Moreover, the result with MDA-MB-231 [4] and in the data set on MDA-MB-231 [6] was Active. Besides, in data set [13], the LD50 at 4 h amounted to 6.82 µmol/kg.
Turning to `C[C@]12CC[C@H](OC(=O)c3ccc(NC(=O)[C@@H]4CCCN4C(=O)CNC(=O)OCc4ccccc4)cc3)C[C@H]1CC[C@@H]1[C@@H]2[C@H](O)C(=O)[C@]2(C)[C@@H](c3ccc(=O)oc3)CC[C@]12O`, the Drug metabolism result at Prolyl endopeptidase FAP [15] is recorded as “Metabolite_Notdetected”.
